Test results as given in ChEMBL document CHEMBL1152606, “Thienylhalomethylketones: Irreversible glycogen synthase kinase 3 inhibitors as useful pharmacological tools” (Bioorg Med Chem, 2009).
Active and inactive are the calls of the source. The rule behind the calls is not given here.

Columns and labels:
[1] = molecular target: T1, Glycogen synthase kinase-3 beta (Homo sapiens, UniProt P49841); assay: Noncompetitive inhibition of GSK3-beta by double-reciprocal plotting in presence of increasing ATP
Method in brief: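 Lineweaver-Burk analysis with ATP varied 6.5–100 µM and inhibitor 1–2 µM, GS-1 fixed at 15 µM; 20 min [γ-32P] incorporation into GS-1, V as pmol phosphate/20 min.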

[2] = molecular target: D(3) dopamine receptor (Homo sapiens) (UniProt P35462); assay: Displacement of [3H]spiperone from human recombinant dopamine D3 receptor expressed in CHO cells at 10 uM; type: cell-based
Method in brief: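 Human recombinant D3 receptor from CHO cells; [3H]spiperone 0.3 nM as ligand; (+)-buctaclamol reference compound.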

[3] = molecular target: D(2) dopamine receptor (Homo sapiens) (UniProt P14416); assay: Displacement of [3H]spiperone from human recombinant dopamine D2 receptor expressed in CHO cells at 10 uM; type: cell-based
Method in brief: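 Human recombinant D2 receptor expressed in CHO cells; [3H]spiperone ligand at 0.3 nM; (+)-buctaclamol as reference compound.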

[4] = molecular target: Insulin receptor (Homo sapiens) (UniProt P06213); assay: Inhibition of human recombinant IR at 10 uM by liquid scintillation counting in presence of [33gammaP]ATP
Method in brief: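 Human recombinant insulin receptor kinase; [γ33-P]ATP plus poly GT (0.03 mg/mL); staurosporine reference; liquid scintillation detection; 10 µM compound.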

[5] = molecular target: Dual specificity mitogen-activated protein kinase kinase 1 (Oryctolagus cuniculus) (UniProt P29678); assay: Inhibition of rabbit recombinant MEK1 expressed in Escherichia coli at 10 uM by liquid scintillation counting in presence of [33gammaP]ATP
Method in brief: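 Rabbit recombinant MEK1 from E. coli; ATP plus unactivated MAP kinase (0.01 mg/mL) as substrate; staurosporine reference; liquid scintillation detection; 10 µM.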

[6] = molecular target: Proto-oncogene tyrosine-protein kinase Src (Homo sapiens) (UniProt P12931); assay: Inhibition of Src at 10 uM
[7] = Displacement of [3H]QNB from muscarinic receptor at 10 uM
[8] = molecular target: Glycogen synthase kinase-3 beta (Mus musculus) (UniProt Q9WV60); assay: Inhibition of GSK-3-beta-mediated tau phosphorylation in mouse granule cerebellar neurons cells after 16 hrs by Western blot
Method in brief: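 Cerebellar granule neurons from P6 mice, plated on poly-L-lysine and grown 48 h in serum-free neurobasal/B-27 with 12.5 mM KCl; compounds 0.5–25 µM; LiCl 10 mM positive control with excess myo-inositol; lysates blotted with PHF-1 and Tau-1, normalised to β-actin, densitometry; mean of three experiments, control = 100 r.u.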

[9] = system: N2a; assay: Induction of neurite growth in mouse Neuro2a cells at 0.2 uM after 16 hrs by phase-contrast photography; type: functional, cell-based
Method in brief: (§1)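 Neuro2A mouse neuroblastoma cells grown in DMEM with 10% heat-inactivated FCS, 2 mM glutamine and antibiotics; compounds added in serum-containing medium for 16 h; control received DMSO; neurite/cytoplasmic extensions scored by phase-contrast photography.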

[10] = molecular target: Tyrosine-protein kinase ABL1 (Mus musculus) (UniProt P00520); assay: Inhibition of mouse recombinant Abl expressed in Escherichia coli at 10 uM by fluorescence polarization
[11] = molecular target: T1, Glycogen synthase kinase-3 beta; assay: Noncompetitive inhibition of GSK3-beta by double-reciprocal plotting in presence of 15 uM ATP
Method in brief: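 Double-reciprocal kinetics: GS-1 varied 6.5–100 µM with inhibitor 1–2 µM at fixed 15 µM ATP; [γ-32P] filter assay, V as pmol phosphate/20 min; each point mean of three experiments.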

[12] = system: 5-HT (non-selective) serotonin receptor (Rattus norvegicus); assay: Inhibition of [3H]serotonine binding to non-selective 5-HT serotoninergic receptor in rat cerebral cortex at 10 uM
[13] = molecular target: T2, Alpha-2A adrenergic receptor (Rattus norvegicus) (UniProt P22909); assay: Displacement of [3H]RX821002 from alpha2 adrenoceptor in rat cerebral cortex at 10 uM; type: tissue-based
T2 sequence (whole entry): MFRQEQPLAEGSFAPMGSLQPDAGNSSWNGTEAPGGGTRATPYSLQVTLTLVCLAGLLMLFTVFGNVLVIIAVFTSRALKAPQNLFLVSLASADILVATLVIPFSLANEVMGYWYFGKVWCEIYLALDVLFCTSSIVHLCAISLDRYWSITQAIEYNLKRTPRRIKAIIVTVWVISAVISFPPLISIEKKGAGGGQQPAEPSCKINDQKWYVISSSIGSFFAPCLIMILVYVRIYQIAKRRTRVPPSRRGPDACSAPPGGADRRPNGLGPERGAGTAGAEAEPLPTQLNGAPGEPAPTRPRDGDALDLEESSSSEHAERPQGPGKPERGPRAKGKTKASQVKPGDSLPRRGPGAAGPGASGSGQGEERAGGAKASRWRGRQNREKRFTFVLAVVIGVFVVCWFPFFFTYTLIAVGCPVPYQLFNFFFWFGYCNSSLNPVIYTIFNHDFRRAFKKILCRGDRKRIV
Method in brief: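 Rat cerebral cortex source; [3H]RX 821002 ligand at 0.5 nM; yohimbine as reference compound; non-selective alpha-2 site.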

[14] = organism: Rattus norvegicus; assay: Inhibition of rat CAM2 at 10 uM by liquid scintillation counting in presence of [33gammaP]ATP
Method in brief: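 CaM kinase II from rat brain; [γ33-P]ATP plus autocamtide-2 (5 µM); staurosporine reference; labelled autocamtide-2 counted by liquid scintillation; compounds at 10 µM.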

[15] = organism: Rattus norvegicus; assay: Inhibition of rat recombinant MAPK at 10 uM by liquid scintillation counting in presence of [33gammaP]ATP
Method in brief: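 Rat recombinant ERK42 MAP kinase expressed in E. coli; [γ33-P]ATP with MBP (0.5 mg/mL); staurosporine reference; liquid scintillation read-out; 10 µM compound.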

[16] = organism: Bos taurus; assay: Inhibition of bovine thymus p56LCK at 10 uM by liquid scintillation counting in presence of [33gammaP]ATP
Method in brief: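 p56lck from bovine thymus; [γ33-P]ATP with polyGT (0.5 mg/mL) substrate; staurosporine reference; liquid scintillation read-out; compounds tested at 10 µM.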

[17] = molecular target: Epidermal growth factor receptor (Homo sapiens) (UniProt P00533); assay: Inhibition of EGFR in human A431 at 10 uM by liquid scintillation counting in presence of [33gammaP]ATP
Method in brief: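 EGFR kinase from A-431 cells; substrate [γ33-P]ATP plus poly GAT (0.48 mg/mL); PD 153035 reference; product measured by liquid scintillation; compounds at 10 µM.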

[18] = organism: Rattus norvegicus; assay: Displacement of [3H]AMPA from AMPA receptor in rat cerebral cortex at 10 uM; type: tissue-based
[19] = molecular target: Glutamate NMDA receptor (Rattus norvegicus) (UniProt P35439+Q00959+Q00960+Q00961+Q62645+Q8VHN2+Q9R1M7); assay: Displacement of [3H]CGP39653 from NMDA receptor in rat cerebral cortex at 10 uM; type: tissue-based
[20] = organism: Rattus norvegicus; assay: Displacement of [3H]cystisine from alpha-BGTX insensitive nicotinic acetylcholine receptor in rat cerebral cortex at 10 uM; type: tissue-based
[21] = organism: Rattus norvegicus; assay: Displacement of [3H]cystisine from alpha-BGTX sensitive nicotinic acetylcholine receptor in rat cerebral cortex; type: tissue-based; set-up: concentration or dose not given beside the values; settings: concentration not given here
[22] = molecular target: T1, Glycogen synthase kinase-3 beta; assay: Irreversible inhibition of GSK3-beta mediated phosphorylation measured after careful washes by liquid scintillation counting
Method in brief: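 His-tagged recombinant GSK-3β immobilised on nickel agarose, incubated 20 min at 37 °C with inhibitor, 15 µM ATP, [γ-32P]ATP and GS-1 in Tris/MgCl2/EGTA/EDTA pH 7.5; gel pelleted, washed three times in Tris-MgCl2 buffer, then reassayed 15 min with fresh ATP/GS-1; P81 filter scintillation; activity relative to identically handled control.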

[23] = system: N2a; assay: Induction of neurite growth in mouse Neuro2a cells at 2 uM after 16 hrs by phase-contrast photography; type: functional, cell-based; method in brief: as §1

D(2) dopamine receptor (Homo sapiens), sequence (P14416 whole entry): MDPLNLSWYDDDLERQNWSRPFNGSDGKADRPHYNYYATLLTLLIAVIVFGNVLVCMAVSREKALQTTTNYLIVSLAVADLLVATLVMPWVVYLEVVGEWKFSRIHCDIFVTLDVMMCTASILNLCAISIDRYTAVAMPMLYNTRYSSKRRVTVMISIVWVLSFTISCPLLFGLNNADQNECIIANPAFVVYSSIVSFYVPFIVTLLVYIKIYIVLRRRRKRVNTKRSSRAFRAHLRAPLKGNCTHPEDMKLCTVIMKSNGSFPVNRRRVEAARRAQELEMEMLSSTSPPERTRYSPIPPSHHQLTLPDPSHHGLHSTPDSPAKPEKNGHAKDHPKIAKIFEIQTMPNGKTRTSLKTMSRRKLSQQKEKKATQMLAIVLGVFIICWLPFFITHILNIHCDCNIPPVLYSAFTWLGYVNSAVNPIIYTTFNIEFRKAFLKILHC
Tyrosine-protein kinase ABL1 (Mus musculus), sequence (P00520 whole entry): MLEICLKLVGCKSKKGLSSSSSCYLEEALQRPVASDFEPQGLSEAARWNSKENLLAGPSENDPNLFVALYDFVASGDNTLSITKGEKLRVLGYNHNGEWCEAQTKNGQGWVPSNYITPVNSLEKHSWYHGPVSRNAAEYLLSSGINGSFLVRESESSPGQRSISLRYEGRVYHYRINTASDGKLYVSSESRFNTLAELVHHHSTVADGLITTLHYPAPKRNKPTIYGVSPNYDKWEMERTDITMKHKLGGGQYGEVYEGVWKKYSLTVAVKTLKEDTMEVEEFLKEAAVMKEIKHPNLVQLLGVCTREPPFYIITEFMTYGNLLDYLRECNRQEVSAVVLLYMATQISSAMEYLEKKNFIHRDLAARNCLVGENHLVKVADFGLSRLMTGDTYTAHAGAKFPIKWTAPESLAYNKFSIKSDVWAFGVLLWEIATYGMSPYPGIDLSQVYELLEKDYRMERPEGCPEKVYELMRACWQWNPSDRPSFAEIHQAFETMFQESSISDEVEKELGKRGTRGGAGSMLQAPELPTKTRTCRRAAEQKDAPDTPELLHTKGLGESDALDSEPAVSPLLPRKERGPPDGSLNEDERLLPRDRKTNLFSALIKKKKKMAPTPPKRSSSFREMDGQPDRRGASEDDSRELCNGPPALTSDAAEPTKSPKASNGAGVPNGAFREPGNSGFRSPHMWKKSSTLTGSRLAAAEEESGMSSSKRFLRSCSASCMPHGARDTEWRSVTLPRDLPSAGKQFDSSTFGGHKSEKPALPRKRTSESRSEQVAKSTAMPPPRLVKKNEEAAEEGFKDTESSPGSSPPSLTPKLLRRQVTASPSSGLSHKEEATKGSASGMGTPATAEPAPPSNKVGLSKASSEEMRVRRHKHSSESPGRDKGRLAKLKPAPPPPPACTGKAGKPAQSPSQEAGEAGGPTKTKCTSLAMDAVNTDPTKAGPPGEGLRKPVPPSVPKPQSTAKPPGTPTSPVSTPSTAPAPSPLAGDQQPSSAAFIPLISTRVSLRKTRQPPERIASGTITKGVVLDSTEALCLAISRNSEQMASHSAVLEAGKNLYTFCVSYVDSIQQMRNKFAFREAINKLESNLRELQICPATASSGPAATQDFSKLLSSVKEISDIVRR
Epidermal growth factor receptor (Homo sapiens), sequence (P00533 whole entry): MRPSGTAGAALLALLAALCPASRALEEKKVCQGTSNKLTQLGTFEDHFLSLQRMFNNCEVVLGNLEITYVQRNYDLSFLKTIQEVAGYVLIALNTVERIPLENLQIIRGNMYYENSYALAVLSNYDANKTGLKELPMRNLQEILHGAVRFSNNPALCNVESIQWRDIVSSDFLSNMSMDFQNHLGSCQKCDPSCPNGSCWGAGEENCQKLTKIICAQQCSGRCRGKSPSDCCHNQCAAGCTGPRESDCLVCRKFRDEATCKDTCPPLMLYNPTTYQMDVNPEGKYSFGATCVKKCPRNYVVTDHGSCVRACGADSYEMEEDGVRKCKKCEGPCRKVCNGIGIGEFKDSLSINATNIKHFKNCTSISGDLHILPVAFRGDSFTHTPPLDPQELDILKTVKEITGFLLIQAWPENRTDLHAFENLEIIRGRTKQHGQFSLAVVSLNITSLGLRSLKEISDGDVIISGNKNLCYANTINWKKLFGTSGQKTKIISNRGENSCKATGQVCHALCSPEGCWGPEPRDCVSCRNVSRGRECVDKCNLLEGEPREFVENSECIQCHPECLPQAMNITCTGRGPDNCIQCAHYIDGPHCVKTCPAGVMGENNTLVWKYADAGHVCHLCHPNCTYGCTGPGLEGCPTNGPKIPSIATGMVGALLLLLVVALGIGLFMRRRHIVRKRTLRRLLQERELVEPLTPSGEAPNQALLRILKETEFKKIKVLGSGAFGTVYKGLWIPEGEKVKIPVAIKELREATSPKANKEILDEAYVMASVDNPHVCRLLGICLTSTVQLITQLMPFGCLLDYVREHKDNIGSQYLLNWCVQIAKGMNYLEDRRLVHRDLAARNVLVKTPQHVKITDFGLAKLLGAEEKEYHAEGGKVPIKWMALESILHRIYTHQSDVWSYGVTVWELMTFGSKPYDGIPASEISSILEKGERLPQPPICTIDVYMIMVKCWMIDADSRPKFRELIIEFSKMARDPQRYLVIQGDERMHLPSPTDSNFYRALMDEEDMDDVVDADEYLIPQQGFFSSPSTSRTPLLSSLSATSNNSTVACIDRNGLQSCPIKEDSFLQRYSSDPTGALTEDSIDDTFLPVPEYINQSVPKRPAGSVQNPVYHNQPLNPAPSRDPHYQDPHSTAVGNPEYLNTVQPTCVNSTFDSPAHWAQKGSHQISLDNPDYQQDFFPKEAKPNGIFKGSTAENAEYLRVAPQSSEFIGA
Dual specificity mitogen-activated protein kinase kinase 1 (Oryctolagus cuniculus), sequence (P29678 whole entry): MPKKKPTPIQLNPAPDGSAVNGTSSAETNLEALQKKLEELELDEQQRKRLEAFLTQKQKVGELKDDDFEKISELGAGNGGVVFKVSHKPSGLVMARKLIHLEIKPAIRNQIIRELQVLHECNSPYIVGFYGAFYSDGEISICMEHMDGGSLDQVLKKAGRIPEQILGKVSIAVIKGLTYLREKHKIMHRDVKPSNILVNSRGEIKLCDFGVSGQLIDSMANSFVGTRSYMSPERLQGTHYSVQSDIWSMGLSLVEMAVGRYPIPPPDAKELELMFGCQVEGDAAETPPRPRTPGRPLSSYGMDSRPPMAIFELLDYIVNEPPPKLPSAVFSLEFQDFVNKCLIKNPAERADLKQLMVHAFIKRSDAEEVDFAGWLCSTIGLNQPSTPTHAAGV
D(3) dopamine receptor (Homo sapiens), sequence (P35462 whole entry): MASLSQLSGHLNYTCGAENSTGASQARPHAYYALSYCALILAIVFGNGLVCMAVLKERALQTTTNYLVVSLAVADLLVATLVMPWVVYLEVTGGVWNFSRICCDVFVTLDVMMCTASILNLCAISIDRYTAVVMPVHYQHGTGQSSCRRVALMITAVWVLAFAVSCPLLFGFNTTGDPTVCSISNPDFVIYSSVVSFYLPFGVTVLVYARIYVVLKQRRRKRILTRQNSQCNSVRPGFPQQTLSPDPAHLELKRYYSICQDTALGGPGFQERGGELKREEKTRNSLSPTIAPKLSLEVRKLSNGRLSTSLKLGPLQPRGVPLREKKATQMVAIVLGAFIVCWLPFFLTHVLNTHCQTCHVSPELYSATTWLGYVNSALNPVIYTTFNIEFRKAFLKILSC
Proto-oncogene tyrosine-protein kinase Src (Homo sapiens), sequence (P12931 2-536 limits assumed): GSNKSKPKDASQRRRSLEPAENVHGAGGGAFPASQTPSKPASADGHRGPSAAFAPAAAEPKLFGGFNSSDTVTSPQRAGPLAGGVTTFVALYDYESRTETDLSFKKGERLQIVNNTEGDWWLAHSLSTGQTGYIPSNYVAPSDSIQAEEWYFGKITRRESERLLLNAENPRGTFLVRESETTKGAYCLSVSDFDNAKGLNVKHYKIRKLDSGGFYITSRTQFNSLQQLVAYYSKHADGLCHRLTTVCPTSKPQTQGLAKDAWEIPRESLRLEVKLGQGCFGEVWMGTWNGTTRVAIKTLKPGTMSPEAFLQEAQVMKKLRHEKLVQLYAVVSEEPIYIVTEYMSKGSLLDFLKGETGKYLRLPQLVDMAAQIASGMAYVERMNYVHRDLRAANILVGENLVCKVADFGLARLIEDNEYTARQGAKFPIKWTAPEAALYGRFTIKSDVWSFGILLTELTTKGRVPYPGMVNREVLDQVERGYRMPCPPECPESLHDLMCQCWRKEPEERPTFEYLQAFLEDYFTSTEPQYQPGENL
T1 sequence (P49841 whole entry, looked up): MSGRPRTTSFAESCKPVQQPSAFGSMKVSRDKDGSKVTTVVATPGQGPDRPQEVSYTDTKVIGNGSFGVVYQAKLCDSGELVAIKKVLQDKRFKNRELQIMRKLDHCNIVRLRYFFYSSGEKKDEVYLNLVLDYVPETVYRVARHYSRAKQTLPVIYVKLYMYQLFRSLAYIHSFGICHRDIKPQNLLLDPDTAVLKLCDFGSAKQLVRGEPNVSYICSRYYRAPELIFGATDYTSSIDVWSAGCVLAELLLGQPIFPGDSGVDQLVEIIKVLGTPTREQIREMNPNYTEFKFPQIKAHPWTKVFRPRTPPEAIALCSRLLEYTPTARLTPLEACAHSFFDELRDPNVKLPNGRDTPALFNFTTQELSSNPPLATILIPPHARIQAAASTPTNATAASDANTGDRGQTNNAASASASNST
Glycogen synthase kinase-3 beta (Mus musculus), sequence (Q9WV60 whole entry, looked up): as the sequence (P49841 whole entry, looked up) above, with T390P, T392A, A400T, T402A counted along it

Compound | inhibition [1] | inhibition [2] [%] | inhibition [3] [%] | inhibition [4] [%] | inhibition [5] [%] | inhibition [6] [%] | inhibition [7] [%] | Activity [8] | inhibition [10] [%] | inhibition [11] | inhibition [12] [%] | inhibition [13] [%] | inhibition [14] [%] | inhibition [15] [%] | inhibition [16] [%] | inhibition [17] [%] | inhibition [18] [%] | inhibition [19] [%] | inhibition [20] [%] | inhibition [21] [%] | also measured
O=C(CCl)c1csc(C(=O)CCl)c1 | Active | < 10 | < 10 | 12 | < 10 | 94 | < 10 | Active | < 10 | Active | < 10 | 10 | 21 | < 10 | 49 | 16 | 25 | < 10 | < 10 | < 10 | Activity [9]: Active
O=C(CCl)c1cc(Br)c(Br)s1 | – | < 10 | < 10 | < 10 | < 10 | 69 | < 10 | – | < 10 | – | < 10 | < 10 | < 10 | < 10 | < 10 | < 10 | < 10 | < 10 | < 10 | < 10 | Activity [22]: Active
O=C(CCl)c1c(Br)sc(Cl)c1Cl | Active | < 10 | 31 | < 10 | < 10 | 26 | < 10 | Active | < 10 | Active | < 10 | < 10 | < 10 | < 10 | 33 | < 10 | < 10 | 13 | < 10 | < 10 | Activity [22]: Active; Activity [23]: Active
